# Assay results as given in article PMC5155582 (ChemMedChem, 2016).
# Molecular target: T1, CYP2B6 (Homo sapiens, UniProt P20813)
# T1 sequence (P20813 1-491): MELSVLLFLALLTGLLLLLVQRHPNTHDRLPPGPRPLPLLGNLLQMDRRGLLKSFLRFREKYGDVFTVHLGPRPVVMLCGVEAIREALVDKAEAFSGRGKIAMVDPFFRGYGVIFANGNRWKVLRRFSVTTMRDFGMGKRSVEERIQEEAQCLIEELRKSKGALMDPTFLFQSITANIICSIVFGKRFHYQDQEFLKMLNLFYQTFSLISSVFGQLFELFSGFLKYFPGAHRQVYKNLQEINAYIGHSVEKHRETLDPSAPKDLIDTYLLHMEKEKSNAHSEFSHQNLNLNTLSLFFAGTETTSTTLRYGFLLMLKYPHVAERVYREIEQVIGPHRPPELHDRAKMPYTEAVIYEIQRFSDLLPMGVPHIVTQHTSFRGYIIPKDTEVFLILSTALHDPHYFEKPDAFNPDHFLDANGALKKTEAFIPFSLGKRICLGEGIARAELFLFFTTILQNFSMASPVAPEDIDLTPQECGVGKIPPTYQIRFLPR
# Test: Product formation kinetic analysis
# Assay type: in vitro ADME
# Details: cDNA-expressed CYP2B6
# Procedure, shortened: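 cDNA-expressed CYP2B6 (5–20 nM) in 100 mM potassium phosphate pH 7.4 at 37 °C. Eight substrate concentrations, 0.5–100 μM (0.5–30 μM for one poorly soluble analogue); parent drug run the same way. NADPH regenerating system, 5–20 min, with linearity in enzyme and time set by pilot runs. Ice-cold acetonitrile stop. Product measured by SRM uHPLC-MS/MS or UV, without authentic standards. KM from a substrate-inhibition fit; fold change is analogue KM divided by the parent's 8-hydroxylation KM.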
row,SMILES,Km
1,"O=C1Nc2ccc(Cl)cc2[C@@](C#CC2CC2)(C(F)(F)F)O1 [EFV, (4S)-6-Chloro-4-(2-cyclopropylethynyl)-1,4-dihydro-4-(trifluoromethyl)-2H-3,1-benzoxazin-2-one, reference compound]",3.6 ± 1.7 µM
2,"CC1Nc2ccc(Cl)cc2C(C#CC2CC2)(C(F)(F)F)O1 (stereo not drawn) [analogue 1, 6-Chloro-4-(2-cyclopropylethynyl)-1,4-dihydro-2-methyl-4-(trifluoromethyl)-2H-3,1-benzoxazine]",~1 µM
3,"O=C1CC(C#CC2CC2)(C(F)(F)F)c2cc(Cl)ccc2N1 (stereo not drawn) [analogue 4, 6-Chloro-4-(cyclopropylethynyl)-3,4-dihydro-4-(trifluoromethyl)-2(1H)-quinolinone]",14 ± 6.4 µM

# Molecular target: T2, rat CYP2B1 (Rattus norvegicus, UniProt P00176)
# T2 sequence (P00176 1-491): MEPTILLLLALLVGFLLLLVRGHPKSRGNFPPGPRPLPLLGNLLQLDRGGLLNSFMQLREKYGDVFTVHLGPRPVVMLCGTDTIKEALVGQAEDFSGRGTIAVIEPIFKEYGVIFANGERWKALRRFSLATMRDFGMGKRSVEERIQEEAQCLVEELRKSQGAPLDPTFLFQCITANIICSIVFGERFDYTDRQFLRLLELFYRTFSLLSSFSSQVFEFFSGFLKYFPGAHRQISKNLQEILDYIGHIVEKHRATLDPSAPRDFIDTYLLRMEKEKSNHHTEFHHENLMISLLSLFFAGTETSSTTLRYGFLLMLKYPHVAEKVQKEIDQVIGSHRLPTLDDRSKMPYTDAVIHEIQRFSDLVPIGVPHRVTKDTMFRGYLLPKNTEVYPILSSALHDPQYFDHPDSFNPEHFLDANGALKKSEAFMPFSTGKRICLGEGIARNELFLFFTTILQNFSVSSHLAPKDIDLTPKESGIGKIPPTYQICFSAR
# Test: Comparison of metabolite formation by cDNA-expressed CYP2B1 and CYP2B6
# Assay type: in vitro ADME
# Details: 10 nM cDNA-expressed CYP2B1, 10 μM substrate, 30 min
# Procedure, shortened: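 cDNA-expressed rat CYP2B1 or human CYP2B6 systems, both with cytochrome b5 (CYP:reductase:b5 molar ratio 1:1:2 for 2B1, 1:10:2 for 2B6), 10 nM, run side by side with 10 μM substrate in 100 mM potassium phosphate pH 7.4. 5 min preincubation at 37 °C, then NADPH regenerating system for 30 min at 37 °C. Acetonitrile stop, then uHPLC-MS or uHPLC-UV (220 nm). CYP2B1 peak height normalised to mean CYP2B6 peak height (100%). Three independent experiments, mean ± SEM.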
row,SMILES,Metabolite formation by CYP2B1 (in words)
1,"COc1ccc(C(=O)Nc2ccc(Cl)cc2C(O)(C#CC2CC2)C(F)(F)F)cc1 (racemic) [methoxybenzamide analogue, rac N-[4-Chloro-2-[3-cyclopropyl-1-hydroxy-1-(trifluoromethyl)-2-propynyl]phenyl]-4-methoxybenzamide]",did not form metabolites
2,"CCCC#CC1(C(F)(F)F)OC(=O)Nc2ccc(Cl)cc21 (racemic) [pentynyl analogue, rac 6-Chloro-1,4-dihydro-4-(1-pentynyl)-4-(trifluoromethyl)-2H-3,1-benzoxazin-2-one]",M4 and M5 formation
3,Nc1ccc(Cl)cc1[C@](O)(C#CC1CC1)C(F)(F)F [(R)-5-Chloro-α-(cyclopropylethynyl)-2-amino-α-(trifluoromethyl)benzenemethanol],displayed activity
4,Nc1ccc(Cl)cc1[C@@](O)(C#CC1CC1)C(F)(F)F [(S)-5-Chloro-α-(cyclopropylethynyl)-2-amino-α-(trifluoromethyl)benzenemethanol],displayed activity
5,"O=C1Nc2ccc(Cl)cc2[C@@](/C=C/C2CC2)(C(F)(F)F)O1 [E-dihydroefavirenz, (E)-Dihydroefavirenz]",M2 formation

# Same assay, conditions: 10 nM enzyme, 10 μM substrate, 30 min; CYP2B6 peak height set at 100%
row,SMILES,Metabolite formed by CYP2B1 as percent of metabolite formed by CYP2B6
1,"O=C1Nc2c(O)cc(Cl)cc2[C@@](C#CC2CC2)(C(F)(F)F)O1 [8-OH EFV, 8-hydroxyefavirenz]",~48%
